Assay results gathered from unrelated publications.
Observed: cell growth or viability

Compound	cell line	technique	tested at	time	quantity	value
N.N.[Cl][Pt][Cl]	MDA-MB-231	MTT	–	72 h	GI50	4.18 µM
C/C1=C/C(=O)O[C@@H]2C[C@@H](CC[C@H](C)/C=C\C=C\CC1)O[C@@](O)([C@@H]1CSC(=O)N1)C2	MDA-MB-231	MTT	–	72 h	IC50	4.19 µM
O=C(O)CCn1cc(C(=O)c2ccc(F)cc2)c2cc(-c3ccc(N4CCNCC4)nc3)cnc21	MRC5	MTT	10 µM	48 h	viability	77.7%
CO[C@]1([C@@H]2CSC(=O)N2C2CCCC2)C[C@H]2C[C@@H](CC[C@H](C)/C=C\C=C\CC/C(C)=C\C(=O)O2)O1	MDA-MB-231	MTT	–	72 h	IC50	5.07 µM
COc1cccc2c1C(=O)c1c(O)c3c(c(O)c1C2=O)C[C@@](O)(C(=O)CO)C[C@@H]3O[C@H]1C[C@H](N)[C@H](O)[C@H](C)O1	LLC-PK11	–	–	48 h	IC50	0.9 µg/mL
N.N.[Cl][Pt][Cl]	A-375	SRB	–	–	EC50	1.2 µM
CCN1C(=O)SCC1C1(OC)CC2CC(CCC(C)C=CC=CCCC(C)=CC(=O)O2)O1 (stereo not shown)	MDA-MB-231	MTT	–	72 h	IC50	> 50 µM
O=C(c1ccc(F)cc1)c1c[nH]c2ncc(-c3ccc(N4CCOCC4)nc3)cc12	MRC5	MTT	10 µM	48 h	viability	68.1%
Cl.O[C@]12C=C(c3nccc4c3[nH]c3ccccc34)[C@@H]3CCN(CCCC/C=C\CC1)C[C@@]31C[C@@H]3/C=C\CCCCN3[C@H]12	LLC-PK11	neutral red	–	48 h	IC50	0.69 µg/mL
COc1ccc(C(=O)c2c[nH]c3ncc(-c4ccc(N5CCN(S(C)(=O)=O)CC5)nc4)cc23)cc1	MRC5	MTT	10 µM	48 h	viability	70.1%
[Cl-].[Cl-].[Co+2]	BEL-7404	MTT	–	48 h	IC50	> 150 µM
O=C(c1ccc(F)cc1)c1c[nH]c2ncc(-c3ccnc(N4CCOCC4)c3)cc12	MRC5	MTT	10 µM	48 h	viability	89.4%
CCN1C(=O)SC[C@H]1[C@@]1(O)C[C@H]2C[C@@H](CC[C@H](C)/C=C\C=C\CC/C(C)=C\C(=O)O2)O1	MDA-MB-231	MTT	–	72 h	IC50	7.19 µM
